From ChEMBL document CHEMBL1132122, “Synthesis and antimalarial activity of 11 dispiro-1,2,4,5-tetraoxane analogues of WR 148999. 7,8,15,16-Tetraoxadispiro[5.2.5.2]hexadecanes substituted at the 1 and 10 positions with unsaturated and polar functional groups” (J Med Chem, 1999) come the findings set out here.

Molecules are shown by their SMILES.

Test [1] concerns Plasmodium falciparum. Kind of test: In vitro antimalarial activity against drug-sensitive Plasmodium falciparum NF54.
Test [2] deals with Mus musculus. Kind of test: In vivo evaluation for antimalarial activity against Plasmodium berghei in percentage when administered subcutaneously in mice (Mus musculus). It is filed as functional. Also noted: concentration or dose not given beside the values. The gist of the method:
(§1)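 Moro SPF mice infected with P. berghei ANKA, three per group. A single 100 mg/kg dose in 3% ethanol/7% Tween 80 (solution or suspension) was given on day 1 post-infection, po or sc. Activity is percent reduction of parasitemia on day 3 post-infection versus untreated controls.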

The test system of test [3] is Plasmodium falciparum. Kind of test: In vitro antimalarial activity against chloroquine-resistant Plasmodium falciparum K1. It is filed as functional, organism-based. The gist of the method: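 Tritiated hypoxanthine uptake assay (modified Desjardins method) on P. falciparum asexual cultures, run on chloroquine-resistant K1 and drug-sensitive NF54 strains.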
Test [4] relates to Mus musculus. Put plainly: In vivo evaluation for antimalarial activity against Plasmodium berghei in terms of survival days when administered subcutaneously in mice (Mus musculus). The class given is functional. The gist of the method: (§2)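 P. berghei ANKA infection in Moro SPF mice, groups of three. Treatment was one 100 mg/kg dose on day 1 post-infection, dissolved or suspended in 3% ethanol plus 7% Tween 80, given orally or subcutaneously. Read-out is mean survival time in days, compared with an untreated control group.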

Test [5] relates to Mus musculus. Kind of test: In vivo evaluation for antimalarial activity against Plasmodium berghei in percentage when administered orally in mice (Mus musculus). It is filed as functional. On the set-up: concentration or dose not given beside the values. In outline: as §1
Test [6] has as its system Mus musculus. Kind of test: In vivo evaluation for antimalarial activity against Plasmodium berghei in terms of survival days when administered orally in mice (Mus musculus). It is filed as functional. The gist of the method:
as §2

What is called IC50 is the concentration that gives 50% inhibition. With `COC[C@H]1CCCCC12OOC1(CCCC[C@H]1COC)OO2` (some centres not stated), the IC50 in the test with Plasmodium falciparum [1] came to 0.016 µM; in the test with Plasmodium falciparum [3], 0.015 µM. Also, the values for the Activity in the test on Mus musculus [2] and in the test on Mus musculus [5] were 100% and 18%, respectively. This compound came in with a Survival in the test with Mus musculus [4] of 24.7 days.

Take `CCOC(=O)C[C@H]1CCCCC12OOC1(CCCC[C@H]1CC(=O)OCC)OO2` (some centres not stated): the IC50 stood at 0.0065 µM in the test on Plasmodium falciparum [1] and 0.0062 µM with Plasmodium falciparum [3]. Moreover, the Activity in the test on Mus musculus [2] and with Mus musculus [5] was 0% in each case.

For the compound `O=C(O)CC[C@H]1CCCCC12OOC1(CCCC[C@H]1CCC(=O)O)OO2` (some centres not stated), the IC50 in the test with Plasmodium falciparum [1] and with Plasmodium falciparum [3] was > 0.2 µM each time.

Consider `OC[C@@H]1CCCCC12OOC1(CCCC[C@@H]1CO)OO2` (some centres not stated), for which the IC50 with Plasmodium falciparum [1] and in the test on Plasmodium falciparum [3] was > 0.2 µM in each case.

`CCOC(=O)CC[C@H]1CCCCC12OOC1(CCCC[C@H]1CCC(=O)OCC)OO2` (some centres not stated): the IC50 with Plasmodium falciparum [1] was 0.016 µM; with Plasmodium falciparum [3], 0.014 µM. In addition, the Activity in the test with Mus musculus [2] and in the test with Mus musculus [5] was 0% each time.

On to `O=C(O)C[C@H]1CCCCC12OOC1(CCCC[C@H]1CC(=O)O)OO2` (some centres not stated), for which the IC50 in the test with Plasmodium falciparum [1] and in the test on Plasmodium falciparum [3] was > 0.2 µM each time.

`c1ccc(COC[C@H]2CCCCC23OOC2(CCCC[C@H]2COCc2ccccc2)OO3)cc1` (some centres not stated): the values for the IC50 in the test with Plasmodium falciparum [1] and in the test on Plasmodium falciparum [3] were 0.026 µM and 0.018 µM, respectively. Besides, the Activity with Mus musculus [2] and with Mus musculus [5] was 0% each time.

For `O=C(OC[C@H]1CCCCC12OOC1(CCCC[C@H]1COC(=O)c1ccccc1)OO2)c1ccccc1` (some centres not stated), the IC50 in the test with Plasmodium falciparum [1] and with Plasmodium falciparum [3] was > 0.2 µM in each case.

In the case of `c1ccc(C[C@H]2CCCCC23OOC2(CCCC[C@H]2Cc2ccccc2)OO3)cc1` (some centres not stated), the IC50 with Plasmodium falciparum [1] and with Plasmodium falciparum [3] was > 0.2 µM throughout.

`C#CC[C@@H]1CCCCC12OOC1(CCCC[C@@H]1CC#C)OO2` (some centres not stated): the IC50 in the test on Plasmodium falciparum [1] and in the test on Plasmodium falciparum [3] was 0.013 µM each time. In addition, the results for the Activity with Mus musculus [2] and with Mus musculus [5] were 9% and 0%, respectively.

Take `C=CC[C@@H]1CCCCC12OOC1(CCCC[C@@H]1CC=C)OO2` (some centres not stated): the results for the IC50 with Plasmodium falciparum [1] and in the test with Plasmodium falciparum [3] were 0.023 µM and 0.019 µM, respectively. Also, the Survival with Mus musculus [6] is 7 days. Moreover, the Activity with Mus musculus [2] is reported as 15%; in the test with Mus musculus [5] it was 93%.

The compound `C[C@@H]1CC[C@H]2[C@@H](C)C(=O)O[C@@H]3O[C@@]4(C)CC[C@@H]1[C@]32OO4` [ARTEMISININ] came in with an IC50 with Plasmodium falciparum [1] of 0.012 µM. Also, the Survival in the test on Mus musculus [6] came out at 7.3 days; in the test with Mus musculus [4] it was 14 days. For the same compound, the results for the Activity in the test on Mus musculus [2] and in the test on Mus musculus [5] were 100% and 98%, respectively.

Regarding `C[C@@H]1CCCCC12OOC1(CCCC[C@@H]1C)OO2` (some centres not stated) [WR-148999], the IC50 with Plasmodium falciparum [1] is 0.039 µM; in the test with Plasmodium falciparum [3], 0.028 µM. Moreover, the results for the Survival in the test with Mus musculus [6] and with Mus musculus [4] were 7.7 days and 27.7 days, respectively. Further, the results for the Activity in the test on Mus musculus [2] and with Mus musculus [5] were 100% and 99.7%, respectively.
